According to paper PMC2364724 (Drug metabolism and disposition: the biological fate of …, 2007):
“And” between values parts separate entries of the source, which are not always exact repeats. Identical values can stand only once.

What was measured:
[1] = system: pooled HIM; test: Phase I biotransformation of DB289 in pooled HIM; type: in vitro ADME, human; details: for Phase I metabolite detection (HPLC/UV): 10 μM DB289, pooled HIM 0.2 mg/ml, NADPH, up to 120 min
Outline: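 Test compound (10 μM) with pooled HIM (0.2 mg/ml) in 100 mM phosphate pH 7.4, 3.3 mM MgCl2. Equilibrated 5 min at 37°C, then started with 1 mM NADPH. Aliquots taken at 0, 15, 30 and 120 min were quenched in ice-cold acetonitrile and analysed by HPLC/UV. Metabolites were assigned by retention time against synthetic standards. Controls omitted NADPH, microsomal protein or substrate.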

[2] = system: pooled HLM (human liver microsomes); details: M1 formation, 0.02 mg/ml protein, 3 min, ref Wang et al., 2006; cited from earlier work
[3] = system: HLM; details: panel of HLM; ref Wang et al., 2006; cited from earlier work
[4] = Solubility in the incubation buffer; type: physicochemical; details: highest concentration tested 25 μM
[5] = Enzyme kinetics of M1 formation; type: in vitro ADME, human; details: human
[6] = system: human intestinal microsomes (HIM); test: Enzyme kinetics of M1 formation; type: in vitro ADME; details: for KMapp(1): 5 min
[7] = six healthy men, p.o. 14C-DB289, single-dose escalation; ref C. Olson, Immtech Pharmaceuticals Inc., personal communication; cited from earlier work
[8] = system: purified CYP4A11; details: higher for CYP4A11; ref Powell et al., 1998; cited from earlier work
[9] = system: recombinant CYP2J2; details: ref Hashizume et al. (2002); cited from earlier work
[10] = system: P450 enzymes of pooled HIM (M1 formation from DB289); test: Chemical inhibition of M1 formation in pooled HIM; type: biochemical, human
[11] = system: pooled HLM; test: Effect of α-NF on M1 formation by pooled HLM; type: biochemical, human; details: 1 μM α-NF, 3 μM DB289, P > 0.05
[12] = biological target: T1, recombinant CYP4F2 (Homo sapiens, UniProt P78329); test: Effect of α-NF on M1 formation by recombinant CYP4F2; type: biochemical; details: recombinant CYP4F2, 1 μM α-NF, 3 μM DB289, P > 0.05
T1 sequence (P78329 5-520): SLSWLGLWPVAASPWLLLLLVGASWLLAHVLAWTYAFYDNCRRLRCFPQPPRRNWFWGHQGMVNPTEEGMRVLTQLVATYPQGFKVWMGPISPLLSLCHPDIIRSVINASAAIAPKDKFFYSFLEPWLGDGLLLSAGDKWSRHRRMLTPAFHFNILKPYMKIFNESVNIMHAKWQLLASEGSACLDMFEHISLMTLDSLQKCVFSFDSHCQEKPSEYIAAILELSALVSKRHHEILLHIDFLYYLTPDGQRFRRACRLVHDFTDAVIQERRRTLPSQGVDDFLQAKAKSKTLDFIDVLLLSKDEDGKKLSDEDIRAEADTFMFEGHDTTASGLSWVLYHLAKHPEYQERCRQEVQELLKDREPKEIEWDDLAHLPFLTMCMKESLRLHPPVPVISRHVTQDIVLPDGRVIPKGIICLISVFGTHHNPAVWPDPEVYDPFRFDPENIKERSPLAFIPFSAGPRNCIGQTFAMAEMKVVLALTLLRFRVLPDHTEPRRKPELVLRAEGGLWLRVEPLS

[13] = biological target: T2, recombinant CYP2J2 (Homo sapiens, UniProt P51589); test: Effect of α-NF on M1 formation by recombinant CYP2J2; type: biochemical; details: recombinant CYP2J2 10 pmol/ml, 1 μM α-NF, 3 μM DB289, P < 0.05
T2 sequence (P51589 1-502): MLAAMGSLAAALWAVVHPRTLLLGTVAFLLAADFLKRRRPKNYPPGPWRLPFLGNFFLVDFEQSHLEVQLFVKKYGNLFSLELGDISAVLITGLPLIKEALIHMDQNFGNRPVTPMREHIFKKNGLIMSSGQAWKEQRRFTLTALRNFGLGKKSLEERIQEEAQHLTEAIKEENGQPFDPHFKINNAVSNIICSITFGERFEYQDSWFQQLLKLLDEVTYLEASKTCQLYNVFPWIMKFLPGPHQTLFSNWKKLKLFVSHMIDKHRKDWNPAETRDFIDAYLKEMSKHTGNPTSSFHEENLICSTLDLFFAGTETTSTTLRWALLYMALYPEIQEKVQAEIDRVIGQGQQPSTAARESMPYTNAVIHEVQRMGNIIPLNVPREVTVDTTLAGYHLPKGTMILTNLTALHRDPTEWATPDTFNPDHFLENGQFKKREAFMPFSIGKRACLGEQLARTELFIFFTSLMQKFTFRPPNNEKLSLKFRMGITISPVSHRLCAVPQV

[14] = biological target: recombinant CYP3A4 (Homo sapiens, UniProt P08684); test: Effect of α-NF on M1 formation by recombinant CYP3A4; type: biochemical; details: recombinant CYP3A4 10 pmol/ml, 1 μM α-NF, 3 μM DB289, 15 min, P < 0.05
[15] = biological target: T3, recombinant CYP4F3B (Homo sapiens, UniProt Q08477); test: Effect of α-NF on M1 formation by recombinant CYP4F3B; type: biochemical; details: 1 μM α-NF, 3 μM DB289, P > 0.05
T3 sequence (Q08477 1-520 isoform Q08477-2): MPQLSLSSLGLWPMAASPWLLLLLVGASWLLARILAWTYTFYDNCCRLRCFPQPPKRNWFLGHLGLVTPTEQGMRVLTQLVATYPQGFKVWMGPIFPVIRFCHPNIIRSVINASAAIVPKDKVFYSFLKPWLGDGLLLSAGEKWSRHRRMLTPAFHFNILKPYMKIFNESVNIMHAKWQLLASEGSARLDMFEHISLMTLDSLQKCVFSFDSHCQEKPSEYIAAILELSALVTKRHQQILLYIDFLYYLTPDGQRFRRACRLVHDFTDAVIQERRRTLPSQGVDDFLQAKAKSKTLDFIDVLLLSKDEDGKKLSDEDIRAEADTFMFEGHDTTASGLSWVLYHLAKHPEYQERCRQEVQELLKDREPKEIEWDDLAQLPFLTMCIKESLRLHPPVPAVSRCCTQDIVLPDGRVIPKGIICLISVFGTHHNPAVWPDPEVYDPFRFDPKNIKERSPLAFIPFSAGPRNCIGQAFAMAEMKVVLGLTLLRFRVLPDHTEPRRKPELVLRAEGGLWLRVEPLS

[16] = M1 formation, HIM 3, 0.2 mg/ml protein
[17] = M1 formation, HIM 7, 0.2 mg/ml protein
[18] = M1 formation, HIM 30, 0.2 mg/ml protein
[19] = M1 formation, HIM 31, 0.2 mg/ml protein

Sequence of recombinant CYP3A4 (P08684 whole entry): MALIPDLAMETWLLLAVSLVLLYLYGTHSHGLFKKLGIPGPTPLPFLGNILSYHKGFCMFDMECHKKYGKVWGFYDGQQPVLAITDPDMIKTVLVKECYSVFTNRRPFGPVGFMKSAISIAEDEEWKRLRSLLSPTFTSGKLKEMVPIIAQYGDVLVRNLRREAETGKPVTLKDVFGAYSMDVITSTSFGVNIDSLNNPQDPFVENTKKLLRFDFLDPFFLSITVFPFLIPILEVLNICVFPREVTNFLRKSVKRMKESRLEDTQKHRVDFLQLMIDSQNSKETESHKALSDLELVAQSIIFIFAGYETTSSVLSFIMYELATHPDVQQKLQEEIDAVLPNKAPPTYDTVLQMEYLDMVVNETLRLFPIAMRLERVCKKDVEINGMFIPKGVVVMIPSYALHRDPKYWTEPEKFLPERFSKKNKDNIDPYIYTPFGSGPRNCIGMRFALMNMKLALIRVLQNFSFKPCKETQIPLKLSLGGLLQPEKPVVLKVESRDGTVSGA

In the case of `N=C(N)c1ccc(-c2ccc(-c3ccc(C(=N)N)cc3)o2)cc1` [DB75, 2,5-bis(4-amidinophenyl) furan], the “Phase I metabolite detection (HPLC/UV)” value [1] is reported as “not detected”.

In the case of `CONC(=N)c1ccc(-c2ccc(-c3ccc(C(=N)NOC)cc3)o2)cc1` [DB289, 2,5-bis(4-amidinophenyl)furan-bis-O-methylamidoxime], the “KMapp(1)” value [2] is given as 0.5 µM, the “variation in M1 formation rates” value [3] is given as 4 fold and ~ 4 fold and the “solubility in the incubation buffer” value [4] is given as “limited”. For the same molecule, the microsomal CLint ([5]; human intestinal microsomes (individual HIM 32), pH 7.4, CL′int(1), M1 formation, HIM 32, Vmax(1)/KMapp(1)) was 730 µL/min/mg, the microsomal CLint ([5]; human intestinal microsomes (pooled and nine individual HIM), pH 7.4, total intrinsic clearance [CL′int(1) + CL′int(2)] of M1 formation, range, HIM) was 10 to 730 µL/min/mg and the “total intrinsic clearance of M1 formation by HIM relative to pooled HLM” value ([6]; HIM versus pooled HLM) was “at most 10%”. The “Vmax(1)” value ([6]; M1 formation, HIM 1, 0.2 mg/ml protein) was 0.12 nmol/min/mg protein, the “KMapp(1)” value ([6]; M1 formation, HIM 1, 0.2 mg/ml protein, biphasic) was 0.8 µM and the “Vmax(1)” value ([6]; M1 formation, HIM 2, 0.1 mg/ml protein) was 0.42 nmol/min/mg protein. For the same molecule, the “KMapp(1)” value ([6]; M1 formation, HIM 2, 0.1 mg/ml protein, biphasic) was 0.7 µM, the “Vmax(1)” value [6, 16] was 0.24 nmol/min/mg protein and the “KMapp(1)” value [6, 16] was 1.3 µM. The “Vmax(1)” value [6, 17] was 0.89 nmol/min/mg protein, the “KMapp(1)” value [6, 17] was 1.3 µM and the “KMapp(1)” value ([6]; M1 formation, HIM 12, 0.2 mg/ml protein) was 2.3 µM. The “KMapp(1)” value ([6]; M1 formation, HIM 23A, 0.2 mg/ml protein, biphasic) was 2.4 µM, the “Vmax(1)” value [6, 18] was 0.19 nmol/min/mg protein and the “KMapp(1)” value [6, 18] was 0.6 µM. The “Vmax(1)” value [6, 19] was 0.02 nmol/min/mg protein, the “KMapp(1)” value [6, 19] was 1.4 µM and the “Vmax(1)” value ([6]; M1 formation, HIM 32, 0.1 mg/ml protein) was 0.44 nmol/min/mg protein. The “KMapp(1)” value ([6]; M1 formation, HIM 32, 0.1 mg/ml protein, 37°C) was 0.6 µM, the “KMapp(1), average” value ([6]; M1 formation, nine individual HIM) was 1.3 µM and the “Vmax(1)” value ([6]; M1 formation, pooled HIM, 0.2 mg/ml protein) was 0.19 nmol/min/mg protein. For the same molecule, the “KMapp(1)” value ([6]; M1 formation, pooled HIM, 0.2 mg/ml protein, biphasic) was 0.7 µM, the “coefficient of variation for Cmax” value [7] was “approximately 50%” and the “coefficient of variation for area under the curve” value [7] was “approximately 50%”. For the same molecule, the “coefficient of variation for terminal half-life” value [7] was “approximately 50%”.

For `CON=C(N)c1ccc(-c2ccc(-c3ccc(C(N)=NO)cc3)o2)cc1` [M1], the “Phase I metabolite detection (HPLC/UV)” value [1] was “identified” and the “fraction of M1 further metabolized” value ([1]; within the first 15 min of incubation, 10 μM DB289, pooled HIM) was “Less than 10%”.

For `NC(=NO)c1ccc(-c2ccc(-c3ccc(C(N)=NO)cc3)o2)cc1` [M2], the “Phase I metabolite detection (HPLC/UV)” value [1] was “identified”.

With `CON=C(N)c1ccc(-c2ccc(-c3ccc(C(=N)N)cc3)o2)cc1` [M3] the “Phase I metabolite detection (HPLC/UV)” value [1] was “identified”.

In the case of `N=C(N)c1ccc(-c2ccc(-c3ccc(C(N)=NO)cc3)o2)cc1` [M4], the “Phase I metabolite detection (HPLC/UV)” value [1] is reported as “not detected”.

In the case of `CCCCC/C=C\C/C=C\C/C=C\C/C=C\CCCC(=O)O` [arachidonic acid], the “Km of 20-HETE formation, CYP4A11 relative to CYP4F2” value [8] is listed as 10 fold.

In the case of `CC(C)(C)c1ccc(C(=O)CCCN2CCC(OC(c3ccccc3)c3ccccc3)CC2)cc1` [ebastine], the Km [9] is listed as 1.3 µM.

With `CCCCCCCCCCCC(=O)O` [lauric acid] the “inhibition of M1 formation” value ([10]; pooled HIM 0.2 mg/ml, 3 μM DB289, 5 min, inhibitor concentration as in Fig. 2A) was “lack of inhibition”.

For `O=c1cc(-c2ccccc2)oc2c1ccc1ccccc12` [α-NF, α-naphthoflavone], the “effect on M1 formation” value [11] was “not significant”, the “effect on M1 formation” value [12] was “not significant” and the “activation of M1 formation” value ([10]; different lot of pooled HIM, 1 μM α-NF, 3 μM DB289, P < 0.05) was 34%. For the same molecule, the “activation of M1 formation” value ([10]; pooled HIM, 3 μM DB289 (Fig. 2A)) was 43%, the “activation of M1 formation” value [13] was 55% and the “activation of M1 formation” value [14] was 120%. The “effect on M1 formation” value [15] was “not significant”.
